In ChEMBL document CHEMBL3865799, “Synthesis of a series of novel dihydroartemisinin monomers and dimers containing chalcone as a linker and their anticancer activity” (Eur J Med Chem, 2016):

Assays:
[1] = Cytotoxicity against human MIAPaCa2 cells assessed as cell growth inhibition at 50 uM after 48 hrs by MTT assay; format: functional; details: MIA PaCa-2, 48 h, read-out: GI
Procedure, shortened: (§1)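 Adherent lines at 70–75% confluence, grown at 37 °C in 5% CO2 with 10% FCS. Exposed 48 h to compound in DMSO (vehicle <0.2% v/v). MTT dye added 3 h before termination; formazan dissolved in DMSO, OD 570 nm with 620 nm reference. Growth inhibition expressed as % of untreated; IC50 taken from the dose series.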

[2] = Cytotoxicity against human PC3 cells assessed as cell growth inhibition at 30 uM after 48 hrs by MTT assay; format: functional; details: PC-3, 48 h, read-out: GI; procedure, shortened: as §1
[3] = Cytotoxicity against human HL60 cells assessed as cell growth inhibition at 50 uM after 48 hrs by MTT assay; format: functional; details: HL-60, 48 h, read-out: GI
Procedure, shortened: (§2)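 HL-60 suspension cells, 1.5 × 10^4 per well, grown at 37 °C in 5% CO2 with 10% FCS. Treated 48 h with compound in DMSO (vehicle <0.2% v/v). MTT added 3 h before the end. Formazan dissolved in DMSO and read at 570 nm (reference 620 nm). % growth inhibition computed against untreated cells; IC50 taken from the concentration series.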

[4] = Cytotoxicity against human HepG2 cells assessed as cell growth inhibition at 50 uM after 48 hrs by MTT assay; format: functional; details: HepG2, 48 h, read-out: GI; procedure, shortened: as §1
[5] = Cytotoxicity against human MIAPaCa2 cells assessed as cell growth inhibition at 30 uM after 48 hrs by MTT assay; format: functional; details: MIA PaCa-2, 48 h, read-out: GI; procedure, shortened: as §1
[6] = Cytotoxicity against human PC3 cells assessed as cell growth inhibition at 50 uM after 48 hrs by MTT assay; format: functional; details: PC-3, 48 h, read-out: GI; procedure, shortened: as §1
[7] = Lipophilicity, log P of the compound; format: physicochemical; details: octanol/water
[8] = Cytotoxicity against human LS180 cells assessed as cell growth inhibition at 50 uM after 48 hrs by MTT assay; format: functional; details: LS180, 48 h, read-out: GI; procedure, shortened: as §1
[9] = Aqueous solubility of the compound at pH 7; format: physicochemical
[10] = Cytotoxicity against human LS180 cells assessed as cell growth inhibition at 30 uM after 48 hrs by MTT assay; format: functional; details: LS180, 48 h, read-out: GI; procedure, shortened: as §1
[11] = Cytotoxicity against human HL60 cells assessed as cell growth inhibition at 30 uM after 48 hrs by MTT assay; format: functional; details: HL-60, 48 h, read-out: GI; procedure, shortened: as §2
[12] = Cytotoxicity against human HepG2 cells assessed as cell growth inhibition at 30 uM after 48 hrs by MTT assay; format: functional; details: HepG2, 48 h, read-out: GI; procedure, shortened: as §1

Compound | inhibition of growth at 50 µM [1] [%] | inhibition of growth at 30 µM [2] [%] | inhibition of growth at 50 µM [3] [%] | inhibition of growth at 50 µM [4] [%] | inhibition of growth at 30 µM [5] [%] | inhibition of growth at 50 µM [6] [%] | logP [7] | inhibition of growth at 50 µM [8] [%] | solubility [9] [µg/mL] | inhibition of growth at 30 µM [10] [%] | inhibition of growth at 30 µM [11] [%] | inhibition of growth at 30 µM [12] [%]
C[C@H]1[C@@H](OCCOc2ccc(/C=C/C(=O)c3ccc(Cl)cc3)cc2)O[C@@H]2O[C@@]3(C)CC[C@H]4[C@H](C)CC[C@@H]1[C@@]24OO3 | 62.8 | 38.7 | 93.2 | 25.1 | 54.4 | 41.8 | 5.34 to 7.45 | 45.6 | < 10 | 42.1 | 89.4 | 19.7
C[C@H]1[C@@H](OCCOc2ccc(/C=C/C(=O)c3ccccc3Cl)cc2)O[C@@H]2O[C@@]3(C)CC[C@H]4[C@H](C)CC[C@@H]1[C@@]24OO3 | 61.1 | 52.4 | 92.9 | 25.2 | 55.1 | 56.1 | 5.34 to 7.45 | 57.5 | < 10 | 56.7 | 91.8 | 23.8
COc1ccc(C(=O)/C=C/c2ccc(OCCO[C@H]3O[C@@H]4O[C@@]5(C)CC[C@H]6[C@H](C)CC[C@@H]([C@H]3C)[C@@]46OO5)cc2)cc1Cl | 52.2 | 40.3 | 93.8 | 32.3 | 51.1 | 42.7 | 5.34 to 7.45 | 45.4 | < 10 | 41.6 | 93.4 | 26.7
C[C@H]1[C@@H](OCCOc2cccc(C(=O)/C=C/c3cn(CCO[C@H]4O[C@@H]5O[C@@]6(C)CC[C@H]7[C@H](C)CC[C@@H]([C@H]4C)[C@@]57OO6)c4ccccc34)c2)O[C@@H]2O[C@@]3(C)CC[C@H]4[C@H](C)CC[C@@H]1[C@@]24OO3 | 49.4 | 46.3 | 83.2 | 28.7 | 47.1 | 48.7 | 5.34 to 7.45 | 37.8 | < 10 | 36.2 | 81.5 | 25.4
C[C@H]1[C@@H](OCCOc2ccc(/C=C/C(=O)c3cc4ccccc4o3)cc2)O[C@@H]2O[C@@]3(C)CC[C@H]4[C@H](C)CC[C@@H]1[C@@]24OO3 | 62.3 | 42.5 | 88.7 | 32 | 52.4 | 48.5 | 5.34 to 7.45 | 43.6 | < 10 | 37.6 | 84.6 | 29.9
C[C@H]1[C@@H](OCCOc2ccc(C(=O)/C=C/c3c[nH]c4ccccc34)cc2)O[C@@H]2O[C@@]3(C)CC[C@H]4[C@H](C)CC[C@@H]1[C@@]24OO3 | 49.4 | 38.6 | 91.8 | 25.9 | 49.1 | 39.6 | 5.34 to 7.45 | 44.1 | < 10 | 41.9 | 89.1 | 21.2
